From PubChem BioAssay
CAL PDZ FP-1: blocks peptide binding to the human CAL PDZ domain; purified CAL PDZ, TMR-peptide fluorescence polarization, 1 h; inhibition, % at 24.9 µM; hit rate 0.92% among 300,000;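 active = mean inhibition of at least 30% with at least half of replicates also reaching 30%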;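 also: 0% = DMSO neutral control and 100% = excess unlabeled competitor peptide PRC23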
ARNT TACC3 PPI: disruptors of human ARNT/TACC3 interaction. Q9Y6A5. AlphaScreen His-ARNT PAS-B/GST-TACC3 binding, luminescence; TACC3 fragment carries E629A point mutation. inhibition, % at 9.99 µM. hit rate 0.66% among 390,000. AID 623870;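 active = mean inhibition of replicates at least 50% and at least half of replicates each reaching 50%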;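 also: 0% = complete ARNT plus TACC3 wells and 100% = ARNT alone without TACC3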
AI-2 QS mod: Vibrio harveyi AI-2 quorum sensing modulation; Vibrio harveyi JMH597 AI-2 luminescence/OD600 ratio, 9 h; stronger effect = lower value; strain lacks LuxN and CqsS sensors; 0 = neutral-control median; activity change, % at 7.5 µM; hit rate 0.4% among 300,000; in the data active = activity change below about -75%, passing the limit was not always enough;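 also: luminescence divided by OD600 gain over 9 h not by final OD600 alone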
Rce1 inh: inhibitors of yeast Ras-converting enzyme; yeast membranes, quenched prenylated peptide cleavage fluorescence; Q03530; hit rate 0.27% among 290,000; calls only;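 active = fall in fluorescence gain of 50% or more versus controls, with final raw signal at or below 3038400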;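 also: plate controls were neutral control wells for no effect and wells lacking membranes for full effect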
Target sequence (Q03530 whole entry, looked up): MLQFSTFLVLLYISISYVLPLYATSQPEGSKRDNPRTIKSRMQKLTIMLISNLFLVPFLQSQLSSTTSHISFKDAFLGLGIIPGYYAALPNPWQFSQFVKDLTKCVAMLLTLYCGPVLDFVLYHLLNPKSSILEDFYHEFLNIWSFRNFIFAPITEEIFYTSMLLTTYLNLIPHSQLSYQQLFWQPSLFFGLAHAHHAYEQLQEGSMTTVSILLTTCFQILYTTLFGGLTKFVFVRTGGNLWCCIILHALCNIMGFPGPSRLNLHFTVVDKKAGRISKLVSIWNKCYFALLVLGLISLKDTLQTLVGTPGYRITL
CAL PDZ FP-2: human CAL PDZ-peptide interaction inhibition. Q9HD26. purified CAL PDZ, TMR-peptide fluorescence polarization, 1 h. inhibition, % at 20 µM. hit rate 0.02% among 330,000. AID 504414;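 active = highest replicate inhibition of at least 40%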;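 also: plate controls were DMSO neutral control wells for no effect and unlabeled competitor peptide control wells for full effect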
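Material: tagged CAL PDZ protein CerCALP, purified; buffer or medium: sodium phosphate/NaCl buffer pH 7.4 with TCEP, IgG, Thesit; also added: fluorescent TMR peptide probe; schedule: 1 h incubation at room temperature before polarization reading; technique: fluorescence polarization from S- and P-plane intensities, G-factor corrected; control set: unlabelled peptide and DMSO controls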
Numbers without * were called inactive; i = inactive; · = not tested or not shown; + = active, no number. Compounds with a hit are over-represented: about 1.7% of the library has one in this group of screens.

SMILES	CAL PDZ FP-1	ARNT TACC3 PPI	AI-2 QS mod	Rce1 inh	CAL PDZ FP-2
O=C(COC(=O)c1cccc(S(=O)(=O)N2CCCCC2)c1)NC1CCCCC1	-2	6	·	·	-3
O=C(c1cc(-c2ccc(Cl)cc2Cl)on1)N1CCCC1	35*	-2	22	i	-2
C[C@H](CO)N1C[C@H](C)[C@H](CN(C)S(=O)(=O)c2ccc(Cl)cc2)Oc2c(NC(=O)Nc3cccc4ccccc34)cccc2C1=O	·	-11	·	·	·
CCOC(=O)C(Cc1ccccc1)c1ccnc2ncnn12 (centres undefined)	34*	-6	11	i	0
COc1ccccc1CNC(=O)C[C@@H]1CC[C@@H](NC(=O)CC2CC2)[C@@H](CO)O1	·	-14	·	·	·
C=CCn1cc(/C=N/N2C(=O)C3C4C=CC(C4)C3C2=O)c2ccccc21 (centres undefined)	-2	-4	0	i	-2
COc1ccccc1CNC(=O)C[C@H]1CC[C@@H]2[C@H](COC[C@@H](O)CN2Cc2ccccc2)O1	·	-3	·	·	·
Cn1c(=O)oc2cc(S(=O)(=O)NCc3ccncc3)ccc21	-2	-8	27	i	·
O=C(C[C@H]1C[C@@H]2c3cc(NC(=O)NC4CCCC4)ccc3O[C@@H]2[C@H](CO)O1)NC1CCCC1	·	-8	·	·	·
NNC(=O)/C(=C\c1ccco1)NC(=O)c1ccco1	-5	-3	11	i	0
COCc1c(Br)c(C)[nH]c(=O)c1C#N	-1	-3	14	+	-1
C[C@@H]1CN([C@@H](C)CO)S(=O)(=O)c2ccc(-c3ccc(C(=O)N(C)C)cc3)cc2O[C@H]1CN(C)C(=O)C1CCOCC1	·	-9	·	·	·
COC(Cc1n[nH]c(=S)n1-c1ccc(Cl)cc1)OC	-3	51*	15	i	9
Cc1ccccc1-n1nc(C)c2cc(C(=O)N3CCN(S(=O)(=O)c4ccc(F)cc4)CC3)sc21	·	-11	14	i	0
CCCCCn1nc(C(=O)N(CC)c2c(N)n(CCCC)c(=O)[nH]c2=O)c2ccccc2c1=O	45*	-5	·	·	4
CC(O)(c1ccccc1)c1ccc2ccccc2n1 (centres undefined)	45*	-4	·	·	-1
CC(NC(=O)c1noc2c1CCCCC2)c1ccccc1 (centres undefined)	·	-7	15	i	0
CCc1nnc(NC(=O)c2cccc(NC(=O)C(C)C)c2)s1	45*	2	12	i	-1
COc1ccccc1NC(=O)Cc1nnc(SCC(=O)NC2CCCC2)n1C	·	·	·	·	0
COc1ccc(NC(=O)CSc2nnc(C)n2Cc2ccccc2)cc1	-14	28	9	i	-2
c1cnc2c(SCc3ccc(-c4nnco4)cc3)cccc2c1	·	59*	5	i	-1
CCCCOc1cc(NCc2ccccc2)c2ncn(C(C)C)c2c1	2	-1	·	·	0
CC1CCN(C(=O)Cn2cc3c(n2)CCCC3)CC1	·	47*	11	i	-1
COc1ccc(C#Cc2ccc3c(c2)O[C@H](CN(C)C(=O)Nc2cccc(OC)c2)[C@H](C)CN([C@H](C)CO)S3(=O)=O)cc1	·	-5	·	·	·
c1ccc(-c2csc(Nc3cccnc3)n2)nc1	·	45*	24	i	0
SMILES	CAL PDZ FP-1	ARNT TACC3 PPI	AI-2 QS mod	Rce1 inh	CAL PDZ FP-2
O=C(Nc1ccc(-n2cnnn2)cc1)C1CCCN1C(=O)Nc1ccc(Br)cc1 (centres undefined)	·	3	2	i	-2
CC(C)(C)CC(=O)NCCCN1CCOCC1	37*	-2	26	i	4
O=C(NCc1ccccn1)c1ccc(-c2ccccc2)cc1	-2	17	27	i	-1
COc1cccc2sc(Nc3nnc(-c4cccs4)o3)nc12	-6	2	-165*	i	0
Nc1nc(Cl)nc2c1ncn2C1CC(O)C(CO)O1 (centres undefined)	1	3	-91*	i	0
CC(=O)c1cc(C(=O)N2CCc3c([nH]c4ccccc34)C2CC(C)C)[nH]n1 (centres undefined)	77*	15	19	i	-1
COCCCNC(=O)C1CC(=O)OC1c1ccc(OC)c(OC)c1 (centres undefined)	42*	0	22	i	1
COC(=O)[C@H](Cc1ccccc1)NC(=O)[C@@]1(C)C[C@@H]1[C@@H](NC(=O)OCc1ccccc1)c1ccccc1	1	0	-2	i	-1
O=C(CSCc1cccc(Cl)c1)OCc1nc2ccsc2c(=O)[nH]1	4	-6	34	i	-4
CCn1cc(C(=O)NC2CCCCCC2)c2cc(OC)c(OC)cc2c1=O	48*	3	-3	i	-1
Nc1cc(=O)[nH]c(=O)n1CCCc1ccccc1	39*	-9	29	i	-1
CCC1(c2ccccc2)NC(=O)N(CC(=O)NCc2ccc(OC)cc2)C1=O (centres undefined)	·	·	-80*	i	0
Fc1ccccc1NC(=S)Nc1ccc(Br)cc1	-2	2	6	i	-1
CSCCC1NC(=O)N(CC(=O)Nc2c(Cl)cc(Cl)cc2Cl)C1=O (centres undefined)	-4	-2	22	i	0
Cc1ccc(NC(=S)NC2CCN(Cc3ccccc3)CC2)cc1C	47*	7	-2	i	-1
O=C(N/N=C(\Cc1ncc[nH]1)c1ccccc1)c1ccncc1	-3	64*	37	i	-2
COc1cccc(-c2cn(CC[C@@H]3CC[C@H](NC(=O)CN(C)C)[C@@H](CO)O3)nn2)c1	·	7	·	·	·
COC(=O)CSc1nnc(CNC(=O)c2ccc(OC)c(OC)c2)n1C	38*	-2	10	i	-2
O=C(NCC1(c2ccccc2)CCCC1)c1ccco1	3	0	8	i	0
CCCCN1C[C@H](Cc2ccccc2)[C@@H](CC(=O)NCc2ccc(OC)cc2)C1=O	-3	-9	4	i	-2
CC(C)CCCN1CCN=C1Nc1ccccc1	1	-16	12	i	0
COc1ccc(C2C3=C(CC(C)(C)CC3=O)Nc3n[nH]c(C)c32)cc1 (centres undefined)	-4	3	7	+	-1
Cc1ccc(NC(=S)NC2CC3CCC(C2)N3Cc2ccco2)cc1C (centres undefined)	-2	8	11	i	-2
C[C@H]1CN([C@@H](C)CO)C(=O)Cc2cc(NC(=O)Cn3cnnn3)ccc2O[C@H]1CN(C)Cc1ccc(C(F)(F)F)cc1	·	0	·	·	·
Nc1c(N2CCCC2)cc(Cl)c2nonc12	-1	37*	-14	i	2
CO[C@@H]1CN(C)C(=O)c2cc(NS(=O)(=O)c3cccc(C)c3)ccc2OC[C@@H](C)NC[C@H]1C	·	13*	·	·	·
Cc1ccc(CCNC(=O)C2CCC(=O)N(Cc3cccc(F)c3)C2)cc1 (centres undefined)	59*	-6	39	i	0
